Data taken from ChEMBL document CHEMBL1275452, “Epidemiological cutoffs and cross-resistance to azole drugs in Aspergillus fumigatus” (2008).
≈ marks a conversion by molar mass, not a printed value.

How the values were obtained:
Format in all cases: functional
Aspergillus fumigatus [1] = assay: Antimicrobial activity against azole-resistant Aspergillus fumigatus harboring Tandem repeat-L98H (TR) mutation in cyp51A gene after 48 hrs by microdilution method
Procedure, shortened: (§1)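 EUCAST broth microdilution in RPMI 1640 supplemented to 2% glucose. Inoculum 2 × 105 to 5 × 10^5 CFU/ml, spores counted in a hematocytometer. MIC read at 48 h as the concentration giving complete inhibition of visual growth. Strains with itraconazole MICs of ≥8 mg/liter were tested at least twice on different days (2 to 11 times). Values are geometric means of MICs. QC strain ATCC 204305 was included.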

Aspergillus fumigatus [2] = assay: Antimicrobial activity against azole-resistant Aspergillus fumigatus harboring G54V, G54E, G54R and G54W mutation in cyp51A gene after 48 hrs by microdilution method; procedure, shortened: as §1
Aspergillus fumigatus [3] = assay: Antimicrobial activity against azole-resistant Aspergillus fumigatus harboring M220V, M220K, M220T and M220I mutation in cyp51A gene after 48 hrs by microdilution method; procedure, shortened: as §1
Aspergillus fumigatus [4] = assay: Antimicrobial activity against azole-susceptible Aspergillus fumigatus after 48 hrs by microdilution method
Procedure, shortened: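 EUCAST broth microdilution on clinical isolates, RPMI 1640 with glucose to 2%. Inoculum 2 × 105 to 5 × 10^5 CFU/ml, counted as spores in a hematocytometer. MIC read at 48 h as the lowest concentration giving complete inhibition of visual growth. Strains with itraconazole MIC ≤1 mg/liter tested once, some at least twice. Values summarised as geometric means; QC strain ATCC 204305 run alongside.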

| SMILES | MIC (Aspergillus fumigatus [1]) | MIC (Aspergillus fumigatus [2]) | MIC (Aspergillus fumigatus [3]) | MIC (Aspergillus fumigatus [4]) | MIC90 (Aspergillus fumigatus [4]) |
| --- | --- | --- | --- | --- | --- |
| CCC(C)n1ncn(-c2ccc(N3CCN(c4ccc(OCC5COC(Cn6cncn6)(c6ccc(Cl)cc6Cl)O5)cc4)CC3)cc2)c1=O (stereo not given) [ITRACONAZOLE] | 16 µg/mL (≈ 22.7 µM) | 16 µg/mL (≈ 22.7 µM) | 16 µg/mL (≈ 22.7 µM) | 0.32 µg/mL (≈ 0.453 µM) | 0.5 µg/mL (≈ 0.709 µM) |
| CC[C@@H]([C@H](C)O)n1ncn(-c2ccc(N3CCN(c4ccc(OC[C@@H]5CO[C@@](Cn6cncn6)(c6ccc(F)cc6F)C5)cc4)CC3)cc2)c1=O [POSACONAZOLE] | 0.68 µg/mL (≈ 0.97 µM) | 1.6 µg/mL (≈ 2.28 µM) | 0.65 µg/mL (≈ 0.928 µM) | 0.08 µg/mL (≈ 0.114 µM) | 0.125 µg/mL (≈ 0.178 µM) |
| C[C@@H](c1nc(-c2ccc(C#N)cc2)cs1)[C@](O)(Cn1cncn1)c1ccc(F)cc1F [RAVUCONAZOLE] | 6.8 µg/mL (≈ 15.5 µM) | 0.32 µg/mL (≈ 0.731 µM) | 1.85 µg/mL (≈ 4.23 µM) | 0.6 µg/mL (≈ 1.37 µM) | 1 µg/mL (≈ 2.29 µM) |
| C[C@@H](c1ncncc1F)[C@](O)(Cn1cncn1)c1ccc(F)cc1F [VORICONAZOLE] | 3.7 µg/mL (≈ 10.6 µM) | 0.42 µg/mL (≈ 1.2 µM) | 1 µg/mL (≈ 2.86 µM) | 0.53 µg/mL (≈ 1.52 µM) | 1 µg/mL (≈ 2.86 µM) |
